In ChEMBL document CHEMBL3769399, “Synthesis and cytotoxic activities of some pyrazoline derivatives bearing phenyl pyridazine core as new apoptosis inducers” (Eur J Med Chem, 2016):

Assays:
A549 [1] = assay: Antiproliferative activity against human A549 cells assessed as cell viability after 24 hrs by MTT assay; format: functional, cell-based; settings: A549, 24 h
Procedure, shortened: (§1)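 Monolayers in DMEM (A549) or RPMI (MCF-7) with 10% fetal calf serum, penicillin and streptomycin at 37 °C and 5% CO2. Seeded overnight at 10^3 cells/well, then dosed at 0–100 from a serum-free stock in 1% DMSO diluted in complete medium. After 24 h, viability was read by WST-1 premix at 450 nm and blank-corrected against untreated cells. IC50 given as mean with standard error.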

HepG2 [2] = assay: Antiproliferative activity against human HepG2 cells assessed as cell viability after 24 hrs by MTT assay; format: functional, cell-based; settings: HepG2, 24 h
Procedure, shortened: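 HepG2 grown as monolayer in DMEM plus 10% fetal calf serum and penicillin/streptomycin at 37 °C, 5% CO2. Plated overnight at 10^3 cells/well and exposed 24 h to five levels (0–100) diluted in complete medium from a 1% DMSO stock. WST-1 absorbance at 450 nm gave blank-corrected % viability versus untreated control, from which IC50 was derived.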

MCF7 [3] = assay: Antiproliferative activity against human MCF7 cells assessed as cell viability after 24 hrs by MTT assay; format: functional, cell-based; settings: MCF7, 24 h; procedure, shortened: as §1
[4] = Antiproliferative activity against human Caco2 cells assessed as cell viability after 24 hrs by MTT assay; format: functional, cell-based; settings: Caco-2, 24 h
Procedure, shortened: (§2)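 CaCo-2 kept in RPMI with 10% fetal calf serum and antibiotics at 37 °C, 5% CO2. Cells were seeded at 10^3 per well overnight, then treated 24 h at 0, 5, 10, 50 and 100, diluted from a stock containing 1% DMSO. Viability came from WST-1 read at 450 nm, blank-subtracted and normalised to untreated cells.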

[5] = Antiproliferative activity against human Caco2 cells assessed as cell viability at 10 uM after 24 hrs by MTT assay; format: functional; settings: Caco-2, 24 h, read-out: Activity; procedure, shortened: as §2
[6] = Cytotoxicity against HEK293 cells assessed as cell viability at 10 uM after 24 hrs by MTT assay; format: cell-based; settings: human, read-out: Activity
Procedure, shortened: (§3)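 Human embryonic kidney 293 cells, as normal-cell counterpart, treated at four levels (10, 100, 200, 300). Percentage of viable cells reported with SE at each level, and IC50 estimated.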

[7] = Cytotoxicity against HEK293 cells assessed as cell viability at 100 uM after 24 hrs by MTT assay; format: cell-based; settings: human, read-out: Activity; procedure, shortened: as §3
[8] = Cytotoxicity against HEK293 cells assessed as cell viability at 200 uM after 24 hrs by MTT assay; format: cell-based; settings: human, read-out: Activity; procedure, shortened: as §3
[9] = Cytotoxicity against HEK293 cells assessed as cell viability at 300 uM after 24 hrs by MTT assay; format: cell-based; settings: human, read-out: Activity; procedure, shortened: as §3
HEK293 = assay: Cytotoxicity against HEK293 cells assessed as cell viability after 24 hrs by MTT assay; format: cell-based; settings: Homo sapiens, HEK293, 24 h; procedure, shortened: as §3
HepG2 [10] = assay: Induction of apoptosis in human HepG2 cells at 10 uM by annexin V-FITC/ethidium homodimer III staining-based flow cytometry relative to control; format: functional
Procedure, shortened: (§4)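 Treated cells at 2–3×10^5/mL were resuspended in 1X binding buffer and stained with FITC-Annexin V (apoptosis) plus Ethidium Homodimer III (necrosis) for 15 min at room temperature in the dark. Buffer was added and FACS was read within 1 h. Percent induction is the compound's apoptotic or necrotic fraction minus that of untreated negative control.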

HepG2 [11] = assay: Induction of necrosis in human HepG2 cells at 10 uM by annexin V-FITC/ethidium homodimer III staining-based flow cytometry relative to control; format: functional; procedure, shortened: as §4
A549 [12] = assay: Induction of apoptosis in human A549 cells at 10 uM by annexin V-FITC/ethidium homodimer III staining-based flow cytometry relative to control; format: functional; procedure, shortened: as §4
A549 [13] = assay: Induction of necrosis in human A549 cells at 10 uM by annexin V-FITC/ethidium homodimer III staining-based flow cytometry relative to control; format: functional; procedure, shortened: as §4
MCF7 [14] = assay: Induction of apoptosis in human MCF7 cells at 10 uM by annexin V-FITC/ethidium homodimer III staining-based flow cytometry relative to control; format: functional; procedure, shortened: as §4
MCF7 [15] = assay: Induction of necrosis in human MCF7 cells at 10 uM by annexin V-FITC/ethidium homodimer III staining-based flow cytometry relative to control; format: functional; procedure, shortened: as §4

Row | SMILES | IC50 (A549 [1]) [µM] | IC50 (HepG2 [2]) [µM] | IC50 (MCF7 [3]) [µM] | IC50 [4] [µM] | viability at 10 µM [5] [%] | viability at 24 h, 10 µM [6] [%] | viability at 24 h, 100 µM [7] [%] | viability at 24 h, 200 µM [8] [%] | viability at 24 h, 300 µM [9] [%] | IC50 (HEK293) [µM] | Activity (HepG2 [10]) [%] | Activity (HepG2 [11]) [%] | Activity (A549 [12]) [%] | Activity (A549 [13]) [%] | Activity (MCF7 [14]) [%] | Activity (MCF7 [15]) [%]
1 | Fc1ccc(C2CC(c3ccccc3)=NN2c2ccc(-c3ccccc3)nn2)cc1 (stereo unspecified) | 89.2 | 8.42 | 100 | 10 | 50 | 93.7 | 91.9 | 86.3 | 78.6 | > 300 | 30.5 | 8.84 |  |  |  | 
2 | COc1ccc(C2CC(c3ccccc3)=NN2c2ccc(-c3ccccc3)nn2)cc1 (stereo unspecified) | 91.7 | > 100 | 100 | > 100 |  |  |  |  |  |  |  |  |  |  |  | 
3 | COc1ccc(C2CC(c3ccccc3)=NN2c2ccc(-c3ccccc3)nn2)c(OC)c1 (stereo unspecified) | 9.56 | 100 | > 100 | > 100 |  | 85.2 | 82.9 | 81.1 | 74.2 | > 300 |  |  | 27 | 1.04 |  | 
4 | c1ccc(C2=NN(c3ccc(-c4ccccc4)nn3)C(c3ccccc3)C2)cc1 (stereo unspecified) | > 100 | 10 | 23.8 | 40.9 |  |  |  |  |  |  |  |  |  |  |  | 
5 | FC(F)(F)c1ccc(C2CC(c3ccccc3)=NN2c2ccc(-c3ccccc3)nn2)cc1 (stereo unspecified) | 9.16 | 10 | 100 | 50 |  | 89.8 | 86.2 | 82.3 | 70.8 | > 300 |  |  | 46.6 | 11.11 |  | 
6 | COc1ccc(C2=NN(c3ccc(-c4ccccc4)nn3)C(c3ccc(OC)cc3)C2)cc1 (stereo unspecified) | > 100 | > 100 | 100 | > 100 |  |  |  |  |  |  |  |  |  |  |  | 
7 | COc1ccc(C2=NN(c3ccc(-c4ccccc4)nn3)C(c3ccc(C(F)(F)F)cc3)C2)cc1 (stereo unspecified) | > 100 | > 100 | 46.8 | 65 |  |  |  |  |  |  |  |  |  |  |  | 
8 | COc1ccc(C2=NN(c3ccc(-c4ccccc4)nn3)C(c3ccccc3)C2)cc1 (stereo unspecified) | 75.9 | > 100 | > 100 | > 100 |  |  |  |  |  |  |  |  |  |  |  | 
9 | COc1cc(C2CC(c3ccccc3)=NN2c2ccc(-c3ccccc3)nn2)cc(OC)c1OC (stereo unspecified) | 83.8 | 100 | 70 | > 100 |  |  |  |  |  |  |  |  |  |  |  | 
10 | COc1cc(C2CC(c3ccc(Cl)cc3)=NN2c2ccc(-c3ccccc3)nn2)cc(OC)c1OC (stereo unspecified) | 83.3 | > 100 | 100 | > 100 |  |  |  |  |  |  |  |  |  |  |  | 
11 | Clc1ccc(C2=NN(c3ccc(-c4ccccc4)nn3)C(c3ccc(Cl)cc3)C2)cc1 (stereo unspecified) | > 100 | 10 | 8.8 | > 100 |  | 85.6 | 81.7 | 79.8 | 76.4 | > 300 |  |  |  |  | 39 | 0.1
12 | COc1ccc(C2=NN(c3ccc(-c4ccccc4)nn3)C(c3ccc(F)cc3)C2)cc1 (stereo unspecified) | > 100 | 9.16 | 20 | 18.1 |  |  |  |  |  |  |  |  |  |  |  | 
13 | COc1ccc(C2=NN(c3ccc(-c4ccccc4)nn3)C(c3ccc(OC)cc3OC)C2)cc1 (stereo unspecified) | 100 | > 100 | 100 | > 100 |  |  |  |  |  |  |  |  |  |  |  | 
14 | Clc1ccc(C2=NN(c3ccc(-c4ccccc4)nn3)C(c3ccccc3)C2)cc1 (stereo unspecified) | 96.7 | 8.75 | 10 | 100 |  | 84 | 81.6 | 78.1 | 71.6 | > 300 | 22.7 | 23.45 |  |  |  | 
15 | COc1ccc(C2CC(c3ccc(Cl)cc3)=NN2c2ccc(-c3ccccc3)nn2)c(OC)c1 (stereo unspecified) | > 100 | > 100 | > 100 | > 100 |  |  |  |  |  |  |  |  |  |  |  | 
16 | COc1ccc(C2CC(c3ccc(Cl)cc3)=NN2c2ccc(-c3ccccc3)nn2)cc1 (stereo unspecified) | 100 | > 100 | 100 | > 100 |  |  |  |  |  |  |  |  |  |  |  | 
17 | COc1cccc2c1C(=O)c1c(O)c3c(c(O)c1C2=O)C[C@@](O)(C(=O)CO)C[C@@H]3O[C@H]1C[C@H](N)[C@H](O)[C@H](C)O1 [DOXORUBICIN] |  |  |  | 3 |  |  |  |  |  |  |  |  |  |  |  | 
18 | COc1ccc(C2=NN(c3ccc(-c4ccccc4)nn3)C(c3ccc(Cl)cc3)C2)cc1 (stereo unspecified) | 100 | > 100 | 58 | > 100 |  |  |  |  |  |  |  |  |  |  |  | 
19 | COc1ccc(C2=NN(c3ccc(-c4ccccc4)nn3)C(c3cc(OC)c(OC)c(OC)c3)C2)cc1 (stereo unspecified) | > 100 | > 100 | 100 | > 100 |  |  |  |  |  |  |  |  |  |  |  | 
20 | Fc1ccc(C2CC(c3ccc(Cl)cc3)=NN2c2ccc(-c3ccccc3)nn2)cc1 (stereo unspecified) | > 100 | 10 | 3.75 | > 100 |  | 85.9 | 82.3 | 75.8 | 68.8 | > 300 |  |  |  |  | 32.1 | 1.98
21 | Clc1ccc(C2CC(c3ccccc3)=NN2c2ccc(-c3ccccc3)nn2)cc1 (stereo unspecified) | 100 | 6.31 | 100 | 100 |  | 96.6 | 91.2 | 88.3 | 74 | > 300 | 44.4 | 4.4 |  |  |  | 
